Measurements: PMC9827987 (Chemmedchem, 2022)
Like-named read-outs stand apart in the source and are kept apart here.

How the values were obtained:
PfDHFR-WT = PfDHFR-WT (Plasmodium falciparum, UniProt P13922, N108S/R59C); experiment: DHFR enzyme inhibition assay, wild type; assay type: biochemical
PfDHFR-QM = PfDHFR-QM (Plasmodium falciparum, UniProt P13922, I164L/N51I); experiment: DHFR enzyme inhibition assay, quadruple mutant; assay type: biochemical
[1] = system: P. falciparum TM4/8.2 (wild type PfDHFR); experiment: In vitro antimalarial activity, 3H-hypoxanthine incorporation, TM4/8.2; assay type: cell-based; details: Plasmodium falciparum
[2] = system: P. falciparum V1/S (QM PfDHFR); experiment: In vitro antimalarial activity, 3H-hypoxanthine incorporation, V1S; assay type: cell-based; details: Plasmodium falciparum, read-out: IC50 PfV1S
Outline: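 P. falciparum V1/S (quadruple-mutant PfDHFR, chloroquine-resistant) grown in human erythrocytes at 37 °C under 3% CO2. Medium was RPMI 1640 with 25 mM HEPES, 0.2% NaHCO3, 40 µg/mL gentamicin and 8% human serum. Activity was measured by ³H-hypoxanthine incorporation.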

KB cells = experiment: Cytotoxicity, sulforhodamine B staining, KB; assay type: cell-based; details: Homo sapiens, read-out: IC50 KB
HsDHFR = molecular target: T1, HsDHFR (Homo sapiens, UniProt P00374); experiment: biochemical
T1 sequence (P00374 1-187): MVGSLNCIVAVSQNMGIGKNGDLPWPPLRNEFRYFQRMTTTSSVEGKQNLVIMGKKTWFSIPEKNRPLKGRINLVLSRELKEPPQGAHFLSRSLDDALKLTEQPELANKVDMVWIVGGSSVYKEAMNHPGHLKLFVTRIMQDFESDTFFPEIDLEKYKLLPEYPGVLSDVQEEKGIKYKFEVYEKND

[3] = read-out: IC50 PfTM4/8.2, WT P. falciparum, drug sensitive strain

**Q.** What does the source list for COc1ccccc1CCNCc1c(N)nc(N)nc1C1CCCCC1 [7 o, 6‐Cyclohexyl‐5‐{[(2‐methoxyphenethyl)amino]methyl}pyrimidine‐2,4‐diamine]?
**A.** Ki (PfDHFR-WT): 0.128 ± 0.009 µM; Ki (PfDHFR-QM): 0.126 ± 0.009 µM; IC50 ([1]; read-out: IC50 PfTM4/8.2): 3.7 ± 0.3 µM; IC50 [2]: 9.4 ± 1.9 µM; IC50 (KB cells): 22 ± 0.3 µM; Ki (HsDHFR): > 500 µM

**Q.** Which results are given for Nc1nc(N)c(CNCCc2ccc(Cl)cc2Cl)c(C2CC2)n1 [7 m, 6‐Cyclopropyl‐5‐{[(2,4‐dichlorophenethyl)amino]methyl}pyrimidine‐2,4‐diamine]?
**A.** Ki (PfDHFR-WT): 0.002 ± 3e-05 µM; IC50 [1, 3]: 3.6 ± 0.2 µM; IC50 [2]: 6.3 ± 1.2 µM; IC50 (KB cells): 66 ± 2 µM; Ki (HsDHFR): 0.131 ± 0.005 µM

**Q.** Which results are given for CCc1nc(N)nc(N)c1-c1ccc(Cl)cc1 [PYR, pyrimethamine, reference compound]?
**A.** IC50 ([1]; read-out: IC50 PfTM4/8.2): 0.05 ± 0.007 µM; IC50 [1, 3]: 0.053 µM; IC50 [2]: > 100 µM; IC50 (KB cells): 60 ± 26 µM

**Q.** With Nc1nc(N)c(CNCCc2ccc(F)cc2)c(C2CCCCC2)n1 [7 t, 6‐Cyclohexyl‐5‐{[(4‐fluorophenethyl)amino]methyl}pyrimidine‐2,4‐diamine] as the compound, how does the Ki (PfDHFR-WT) read?
**A.** 0.08 ± 0.009 µM

**Q.** And the Ki (PfDHFR-QM)?
**A.** 0.136 ± 0.007 µM

**Q.** And the IC50 ([1]; read-out: IC50 PfTM4/8.2)?
**A.** 2.2 ± 0.1 µM

**Q.** And the IC50 [2]?
**A.** 7 ± 2 µM

**Q.** And the IC50 (KB cells)?
**A.** 56 ± 5 µM

**Q.** And the Ki (HsDHFR)?
**A.** > 250 µM

**Q.** With COc1ccc(CCNCc2c(N)nc(N)nc2-c2ccccc2)cc1 [7 c, 6‐Phenyl‐5‐{[(4‐methoxyphenethyl)amino]methyl}pyrimidine‐2,4‐diamine] as the compound, how does the Ki (PfDHFR-WT) read?
**A.** 0.086 ± 0.013 µM

**Q.** And the Ki (PfDHFR-QM)?
**A.** 0.069 ± 0.005 µM

**Q.** What about the IC50 ([1]; read-out: IC50 PfTM4/8.2) of the same compound?
**A.** 28 ± 5 µM

**Q.** And the IC50 [2]?
**A.** 34 ± 2 µM

**Q.** What about the IC50 (KB cells) of the same compound?
**A.** > 100 µM

**Q.** And the Ki (HsDHFR)?
**A.** > 500 µM

**Q.** Which results are given for COc1ccc(CCNCc2c(N)nc(N)nc2C2CCCCC2)cc1 [7 q, 6‐Cyclohexyl‐5‐{[(4‐methoxyphenethyl)amino]methyl}pyrimidine‐2,4‐diamine]?
**A.** Ki (PfDHFR-WT): 0.032 ± 0.001 µM; Ki (PfDHFR-QM): 0.055 ± 0.002 µM; IC50 ([1]; read-out: IC50 PfTM4/8.2): 1.8 ± 0.1 µM; IC50 [2]: 3.7 ± 0.2 µM; IC50 (KB cells): 23 ± 0.2 µM; Ki (HsDHFR): > 500 µM

**Q.** Which Ki (PfDHFR-WT) does the source give for Nc1nc(N)c(CNCCc2ccc(Cl)cc2Cl)c(C2CCCCC2)n1 [7 x, 6‐Cyclohexyl‐5‐{[(2,4‐dichlorophenethyl)amino]methyl}pyrimidine‐2,4‐diamine] here?
**A.** 0.007 ± 0.0003 µM

**Q.** And the Ki (PfDHFR-QM)?
**A.** 0.123 ± 0.008 µM

**Q.** And the IC50 ([1]; read-out: IC50 PfTM4/8.2)?
**A.** 2.5 ± 0.4 µM

**Q.** And the IC50 [2]?
**A.** 4.9 ± 0.3 µM

**Q.** What about the IC50 (KB cells) of the same compound?
**A.** 62 ± 3 µM

**Q.** What about the Ki (HsDHFR) of the same compound?
**A.** > 250 µM

**Q.** What does the source list for COc1ccccc1CCNCc1c(N)nc(N)nc1-c1ccccc1 [7 a, 6‐Phenyl‐5‐{[(2‐methoxyphenethyl)amino]methyl}pyrimidine‐2,4‐diamine]?
**A.** Ki (PfDHFR-WT): 0.243 ± 0.021 µM; Ki (PfDHFR-QM): 0.208 ± 0.003 µM; IC50 ([1]; read-out: IC50 PfTM4/8.2): 27 ± 3 µM; IC50 [2]: 54 ± 2 µM; IC50 (KB cells): > 100 µM; Ki (HsDHFR): > 500 µM

**Q.** Which Ki (PfDHFR-WT) does the source give for Nc1nc(N)c(CNCCc2ccc(F)cc2)c(C2CC2)n1 [7 i, 6‐Cyclopropyl‐5‐{[(4‐fluorophenethyl)amino]methyl}pyrimidine‐2,4‐diamine] here?
**A.** 0.0057 ± 0.0005 µM

**Q.** What about the Ki (PfDHFR-QM) of the same compound?
**A.** 0.035 ± 0.002 µM

**Q.** And the IC50 [1, 3]?
**A.** 23 ± 3 µM

**Q.** What about the IC50 [2] of the same compound?
**A.** 48 ± 5 µM

**Q.** What about the IC50 (KB cells) of the same compound?
**A.** > 100 µM

**Q.** What about the Ki (HsDHFR) of the same compound?
**A.** 0.212 ± 0.012 µM

**Q.** With CC1(C)N=C(N)N=C(N)N1c1ccc(Cl)cc1 [CYC, cycloguanil, reference compound] as the compound, how does the Ki (PfDHFR-QM) read?
**A.** 0.42 ± 0.13 µM

**Q.** What about the IC50 ([1]; read-out: IC50 PfTM4/8.2) of the same compound?
**A.** 0.03 ± 0.005 µM

**Q.** And the IC50 [2]?
**A.** 92 ± 6 µM

**Q.** And the IC50 (KB cells)?
**A.** > 100 µM

**Q.** With Nc1nc(N)c(CNCCc2cccc(F)c2)c(C2CC2)n1 [7 h, 6‐Cyclopropyl‐5‐{[(3‐fluorophenethyl)amino]methyl}pyrimidine‐2,4‐diamine] as the compound, how does the Ki (PfDHFR-WT) read?
**A.** 0.01 ± 0.0003 µM

**Q.** What about the Ki (PfDHFR-QM) of the same compound?
**A.** 0.026 ± 0.002 µM

**Q.** And the IC50 [1, 3]?
**A.** 4.2 ± 0.3 µM

**Q.** And the IC50 [2]?
**A.** 20 ± 2 µM

**Q.** And the IC50 (KB cells)?
**A.** > 100 µM

**Q.** And the Ki (HsDHFR)?
**A.** 0.458 ± 0.031 µM

**Q.** Which Ki (PfDHFR-WT) does the source give for Nc1nc(N)c(CNCCc2ccccc2Cl)c(C2CC2)n1 [7 j, 6‐Cyclopropyl‐5‐{[(2‐chlorophenethyl)amino]methyl}pyrimidine‐2,4‐diamine] here?
**A.** 0.0093 ± 0.0005 µM

**Q.** What about the Ki (PfDHFR-QM) of the same compound?
**A.** 0.023 ± 0.0006 µM

**Q.** And the IC50 [1, 3]?
**A.** 0.4 ± 0.01 µM

**Q.** And the IC50 [2]?
**A.** 17 ± 3 µM

**Q.** What about the IC50 (KB cells) of the same compound?
**A.** 83 ± 7 µM

**Q.** And the Ki (HsDHFR)?
**A.** 0.304 ± 0.016 µM

**Q.** Which results are given for Nc1nc(N)c(CNCCc2ccccc2Cl)c(C2CCCCC2)n1 [7 u, 6‐Cyclohexyl‐5‐{[(2‐chlorophenethyl)amino]methyl}pyrimidine‐2,4‐diamine]?
**A.** Ki (PfDHFR-WT): 0.022 ± 0.002 µM; Ki (PfDHFR-QM): 0.038 ± 0.001 µM; IC50 ([1]; read-out: IC50 PfTM4/8.2): 3.3 ± 0.3 µM; IC50 [2]: 16 ± 1 µM; IC50 (KB cells): 22 ± 0.05 µM; Ki (HsDHFR): > 250 µM

**Q.** With Nc1nc(N)c(CNCCc2ccc(Cl)c(Cl)c2)c(C2CC2)n1 [7 n, 6‐Cyclopropyl‐5‐{[(3,4‐dichlorophenethyl)amino]methyl}pyrimidine‐2,4‐diamine] as the compound, how does the Ki (PfDHFR-WT) read?
**A.** 0.0013 ± 6e-05 µM

**Q.** And the Ki (PfDHFR-QM)?
**A.** 0.013 ± 4e-05 µM

**Q.** What about the IC50 [1, 3] of the same compound?
**A.** 3.3 ± 0.1 µM

**Q.** And the IC50 [2]?
**A.** 4.4 ± 0.1 µM

**Q.** What about the IC50 (KB cells) of the same compound?
**A.** 23 ± 0.5 µM

**Q.** And the Ki (HsDHFR)?
**A.** 0.202 ± 0.006 µM
